# Article PMC9845116 (Saudi Pharmaceutical Journal : SPJ, 2022)
# Like-named read-outs stand apart in the source and are kept apart here.
# Tests used:
# Type in all cases: cell-based
# [1] = test system: human liver cell line L-O2; test: Cytotoxic activity on human liver cells
# Outline: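 L-02 cells were grown in DMEM with 10 % FBS and 1 % penicillin–streptomycin at 37 °C, 5 % CO2, then seeded at 2 × 10^4 cells per well in 96-well plates. Test compounds were made as 20 mM DMSO stocks and applied at various concentrations for 48 h. MTT (5 mg/mL stock in PBS) was added for 4 h at 37 °C in the dark. Formazan was dissolved in DMSO and read at 490 nm; triplicate experiments.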
# Hela = test: MTT cell viability assay, Hela; conditions: for IC50: 48 h
# Hela cells [2] = test: Annexin V-FITC/PI apoptosis assay; conditions: 24 h (control 14.06 %)
# MCF-7 cells = test: Colony formation assay, MCF-7; conditions: 0.5 mM (so in the source), vs 5-Fu 5 μM
# Outline: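 MCF-7 cells grown in DMEM with 10 % FBS and 1 % penicillin–streptomycin at 37 °C, 5 % CO2. Seeded at 1500 cells/well in six-well plates, grown 48 h, then exposed to test compound or 5-Fu for 7 days. Washed with PBS, fixed with paraformaldehyde for 30 min, stained with crystal violet for 30 min, photographed. Clone formation rate quantified; mean ± SD of three separate experiments.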
# MCF-7 = test: MTT cell viability assay, MCF-7
# HepG2 = test: MTT cell viability assay, HepG2
# Hela cells [3] = test: Colony formation assay, Hela; conditions: 0.5 mM (so in the source), vs 5-Fu 5 μM
# Outline: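 HeLa cells were seeded at 1500 per well in six-well plates and grown 48 h in regular medium. Cells were exposed to test compound or 5-Fu (positive control) at indicated concentrations for 7 days. They were then PBS-washed, fixed with paraformaldehyde 30 min, stained with crystal violet 30 min, and photographed. Clone formation rate was quantified; mean ± SD of three separate experiments.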
# A549 = test: MTT cell viability assay, A549
# Hela cells [4] = test: Hoechst 33,258 staining assay; conditions: increasing concentration 0.5-4 μM, 24 h
# Outline: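 HeLa cells seeded at 1 × 10^4/well in twelve-well plates and grown 24 h in regular medium. Treated 24 h with test compound (0, 0.5, 1, 2, 4 μM) or 5-Fu (5.0 μM). Washed twice with PBS, stained with Hoechst 33,258 for 30 min in the incubator, washed, then imaged by fluorescence microscopy for apoptotic nuclear and cell morphology.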
structure (smiles),measurement,setting,value
"COc1cc(OC)c(C(=O)/C=C/c2ccc(Br)cn2)c(OC)c1 [B3, (E)-3-(5-bromopyridin-2-yl)-1-(2,4,6-trimethoxyphenyl)prop-2-en-1-one]",toxicity on normal cells,[1],low toxicity to normal cells
same,"fold potency than 5-fluorocrail, Hela","Hela; Hela cells, vs 5-Fu",over 10 fold
same,IC50,"Hela; Homo sapiens, HeLa, read-out: IC50(μM) Hela, MTT, 48 h, Hela",3.2 µM
same,"inhibitory effect on cell viability over time, Hela","Hela; MTT at 24 h, 48 h and 72 h",excellent inhibitory effect
same,IC50,"Hela; read-out: IC50(μM) Hela, MTT, Hela",3.2 ± 0.21 µM
same,apoptosis index,Hela cells [2]; 0.5 μM,16.78%
same,apoptosis index,Hela cells [2]; 1 μM,26.41%
same,apoptosis index,Hela cells [2]; 2 μM,30.95%
same,apoptosis index,Hela cells [2]; 4 μM,39.8%
same,"colony formation, MCF-7",MCF-7 cells,slightly better than the positive control
same,IC50,"MCF-7; Homo sapiens, MCF7, 48 h, read-out: IC50(μM) MCF-7, MTT, 48 h, MCF-7",3.85 µM
same,"fold potency than 5-fluorocrail, MCF-7","MCF-7; MCF-7 cells, vs 5-Fu",over 10 fold
same,"inhibitory effect on cell viability over time, MCF-7","MCF-7; MTT at 24 h, 48 h and 72 h",excellent inhibitory effect
same,IC50,"MCF-7; read-out: IC50(μM) MCF-7, MTT, 48 h, MCF-7",3.85 ± 0.28 µM
same,IC50,"HepG2; Homo sapiens, HepG2, 48 h, read-out: IC50(μM) HepG2",5.81 ± 0.37 µM
same,"inhibitory effect on cell viability over time, HepG2","HepG2; MTT at 24 h, 48 h and 72 h",excellent inhibitory effect
same,"colony formation, Hela",Hela cells [3],slightly better than the positive control
same,IC50,"A549; Homo sapiens, A549, 48 h, read-out: IC50(μM) A549",5.19 ± 0.23 µM
same,"inhibitory effect on cell viability over time, A549","A549; MTT at 24 h, 48 h and 72 h",excellent inhibitory effect
same,morphological changes of Hela cells,Hela cells [4],"cells shrinkage, nuclear division and formation of apoptotic bodies"
